Laboratory results: ChEMBL document CHEMBL1926579, “N-Aryl-2-phenyl-2,3-dihydro-imidazo[1,2-b]pyrazole-1-carboxamides 7-substituted strongly inhibiting both fMLP-OMe- and IL-8-induced human neutrophil chemotaxis” (Eur J Med Chem, 2012)
pIC50: −log10 of the molar value. Calls of active or inactive are those of the source. No cut-off for these calls is given here.

Legend:
[1] = Antiinflammatory activity in human neutrophils assessed as inhibition of fMLP-OMe-induced chemotaxis preincubated for 10 mins; type: functional, cell-based; details: Neutrophil
How it was run: (§1)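 Neutrophils from healthy donors' blood, isolated by dextran sedimentation, Ficoll–Paque centrifugation and hypotonic red-cell lysis, held in KRPG pH 7.4 at room temperature. Cells preincubated with compound 10 min. 48-well microchemotaxis chamber; compound in the upper compartment at 10^-12 to 10^-6 M in KRPG with 1 mg/mL BSA. Attractant in the lower compartment: fMLP-OMe 10 nM or CXCL8/IL8 1 nM.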

[2] = Antiinflammatory activity in human neutrophils assessed as inhibition of IL8-induced chemotaxis preincubated for 10 mins; type: functional, cell-based; details: Neutrophil; how it was run: as §1
[3] = organism: Homo sapiens; assay: Induction of Akt phosphorylation in fMLP-OMe-stimulated human neutrophils
[4] = organism: Homo sapiens; assay: Induction of Akt phosphorylation in IL8-stimulated human neutrophils

Row | Compound | pIC50 [1] | pIC50 [2] | Activity [3] | Activity [4]
1 | NC(=O)c1cnn2c1N(C(=O)Nc1cccc(F)c1)C(c1ccccc1)C2 (stereo not drawn) | 8.41 | 8.92 | inactive | inactive
2 | O=C(c1cnn2c1N(C(=O)Nc1cccc(F)c1)C(c1ccccc1)C2)N1CCCCC1 (stereo not drawn) | 8.26 | 8.92 | – | –
3 | CCOC(=O)c1cnn2c1N(C(=O)Nc1cccc3ccccc13)C(c1ccccc1)C2 (stereo not drawn) | 7.86 | 6.69 | – | –
4 | O=C(Nc1cccc2ccccc12)N1c2ccnn2CC1c1ccccc1 (stereo not drawn) | < 6.00 | < 6.00 | – | –
5 | O=C(NC1CC1)c1cnn2c1N(C(=O)Nc1ccccc1)C(c1ccccc1)C2 (stereo not drawn) | 6.91 | 7.88 | – | –
6 | NC(=O)c1cnn2c1N(C(=O)Nc1ccccc1F)C(c1ccccc1)C2 (stereo not drawn) | < 6.00 | 8.21 | – | –
7 | O=C(Nc1ccccc1)N1c2ccnn2CC1c1ccccc1 (stereo not drawn) | 8.32 | < 6.00 | – | –
8 | O=C(Nc1cccc(F)c1)N1c2ccnn2CC1c1ccccc1 (stereo not drawn) | 7.92 | < 6.00 | – | –
9 | CCOC(=O)c1cnn2c1N(C(=O)Nc1ccccc1F)C(c1ccccc1)C2 (stereo not drawn) | 6.94 | 8.12 | – | –
10 | O=C(NC1CC1)c1cnn2c1N(C(=O)Nc1cccc(F)c1)C(c1ccccc1)C2 (stereo not drawn) | 6.86 | < 6.00 | – | –
11 | CCOC(=O)c1cnn2c1N(C(=O)Nc1ccccc1)C(c1ccccc1)C2 (stereo not drawn) | 7.01 | < 6.00 | – | –
12 | O=C(Nc1ccc(F)cc1)N1c2ccnn2CC1c1ccccc1 (stereo not drawn) | 7.02 | < 6.00 | – | –
13 | NC(=O)c1cnn2c1N(C(=O)Nc1cccc3ccccc13)C(c1ccccc1)C2 (stereo not drawn) | 6.96 | < 6.00 | – | –
14 | NC(=O)c1cnn2c1N(C(=O)Nc1ccc(F)cc1)C(c1ccccc1)C2 (stereo not drawn) | 7.94 | 6.32 | – | –
15 | CCOC(=O)c1cnn2c1N(C(=O)Nc1cccc(F)c1)C(c1ccccc1)C2 (stereo not drawn) | 8.04 | 6.95 | – | –
16 | CCOC(=O)c1cnn2c1N(C(=O)Nc1ccc(F)cc1)C(c1ccccc1)C2 (stereo not drawn) | 7.99 | < 6.00 | – | –
17 | O=C(Nc1ccccc1F)N1c2ccnn2CC1c1ccccc1 (stereo not drawn) | 8.27 | < 6.00 | – | –
18 | O=C(c1cnn2c1N(C(=O)Nc1ccccc1)C(c1ccccc1)C2)N1CCCCC1 (stereo not drawn) | 6.01 | < 6.00 | – | –
